{"source": "ChEMBL document CHEMBL3091272", "about": "“Caesalminaxins A-L, cassane diterpenoids from the seeds of Caesalpinia minax” (J Nat Prod, 2013)", "assay_type_in_all_cases": "functional, cell-based", "key": {"HepG2": {"system": "HepG2", "test": "Cytotoxicity against human HepG2 cells after 24 to 72 hrs by MTT assay", "outline": "(§1)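 Cells seeded at 5 × 10^4 cells/mL and held 24 h at 37 °C before the test compound was added as a DMSO solution at a range of concentrations. MTT staining was done after 24, 48 and 72 h. Absorbance was read at 490 nm against a negative control. IC50 was the concentration giving 50% cell death, taken from a plot of concentration versus % viability. Camptothecin served as positive control.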"}, "K562": {"system": "K562", "test": "Cytotoxicity against human K562 cells after 24 to 72 hrs by MTT assay", "outline": "as §1"}, "HeLa": {"system": "HeLa", "test": "Cytotoxicity against human HeLa cells after 24 to 72 hrs by MTT assay", "outline": "as §1"}, "DU-145": {"system": "DU-145", "test": "Cytotoxicity against human DU145 cells after 24 to 72 hrs by MTT assay", "outline": "as §1"}}, "data": [{"smiles": "CC(=O)O[C@H]1[C@@H]2OC(=O)[C@@H]3c4ccoc4C[C@@H]([C@@H]23)[C@@]2(C)[C@@H](O)CCC(C)(C)[C@]12O", "values": [{"measurement": "IC50", "setting": "HepG2", "result": 8, "unit": "µM"}, {"measurement": "IC50", "setting": "K562", "result": "> 50", "unit": "µM"}, {"measurement": "IC50", "setting": "HeLa", "result": "> 50", "unit": "µM"}, {"measurement": "IC50", "setting": "DU-145", "result": 12, "unit": "µM"}]}, {"smiles": "CCO[C@]1(C)[C@@H]2[C@@H](OC(C)=O)[C@H](OC(C)=O)[C@@]3(O)C(C)(C)CC[C@H](OC(C)=O)[C@]3(C)[C@H]2C[C@]12C(=O)O[C@@H]1O[C@@H]12", "values": [{"measurement": "IC50", "setting": "HepG2", "result": "> 50", "unit": "µM"}, {"measurement": "IC50", "setting": "K562", "result": 9.9, "unit": "µM"}, {"measurement": "IC50", "setting": "HeLa", "result": 12.1, "unit": "µM"}, {"measurement": "IC50", "setting": "DU-145", "result": 17.1, "unit": "µM"}]}, {"smiles": "CO[C@H]1C=C2[C@@](OC)(C[C@H]3[C@@H]([C@@H](OC(C)=O)[C@H](OC(C)=O)[C@@]4(O)C(C)(C)CC[C@H](OC(C)=O)[C@]34C)[C@]2(C)O)O1", "values": [{"measurement": "IC50", "setting": "HepG2", "result": 11.5, "unit": "µM"}, {"measurement": "IC50", "setting": "K562", "result": 9.2, "unit": "µM"}, {"measurement": "IC50", "setting": "HeLa", "result": "> 50", "unit": "µM"}, {"measurement": "IC50", "setting": "DU-145", "result": "> 50", "unit": "µM"}]}, {"smiles": "CC[C@@]1(O)C(=O)OCc2c1cc1n(c2=O)Cc2cc3ccccc3nc2-1", "note": "[CAMPTOTHECIN]", "values": [{"measurement": "IC50", "setting": "HepG2", "result": 0.6, "unit": "µM"}, {"measurement": "IC50", "setting": "K562", "result": 0.4, "unit": "µM"}, {"measurement": "IC50", "setting": "HeLa", "result": 0.5, "unit": "µM"}, {"measurement": "IC50", "setting": "DU-145", "result": 0.8, "unit": "µM"}]}]}
